Test results taken from PMC9536290 (Clinical Infectious Diseases: An Official Publication of …, 2022).

Assays:
[1] = Phase IIa monotherapy study: plasma pharmacokinetics; format: in vivo, HIV-1–positive, treatment-naive adults; conditions: for Accumulation ratio AUC0-τ, geometric mean (% CVb) / Accumulation ratio Cmax, geometric mean (% CVb) / Accumulation ratio Cτ, geometric mean (% CVb): steady state vs day 1; for Tmax / AUC(0-t): human
Summary of the method: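 Oral doses were given once daily with food: part 1 for 10 days, part 2 for 7 days. Plasma drug was measured by LC-MS/MS (range 3.00–1000 ng/mL). Noncompartmental parameters were AUC0-24, Cmax and tmax on day 1, and AUC0-τ, Cmax and Cτ at steady state (day 8, 9 or 10 in part 1; day 7 in part 2). Accumulation ratios were steady state vs day 1, and dose proportionality used a power model. Participants vomiting within 1× tmax were excluded.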

[2] = Phase IIa monotherapy study: safety and tolerability; format: in vivo, HIV-1–positive, treatment-naive adults; conditions: for Drug-related AEs: Abdominal pain / Drug-related AEs: Any event / Drug-related AEs: Chromaturia / Drug-related AEs: Diarrhea / Drug-related AEs: Epistaxis / Drug-related AEs: Fatigue / Drug-related AEs: Headache / Drug-related AEs: Maculopapular rash / Drug-related AEs: Nausea / Drug-related AEs: Pruritus / Drug-related AEs: Vomiting / Total AEs: Abdominal pain / Total AEs: Any event / Total AEs: Diarrhea / Total AEs: Headache / Total AEs: Lymphadenopathy / Total AEs: Nasopharyngitis / Total AEs: Oropharyngeal pain / Total AEs: Vomiting / Serious AEs: Anal abscess / Serious AEs: Congestive cardiomyopathy: n = 6; for Serious AEs: Anal abscess / Serious AEs: Congestive cardiomyopathy: considered not related to the study drug
Summary of the method: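 Adults were ART-naive, aged 18–65 years, with HIV-1 RNA ≥5000 copies/mL and CD4+ ≥350 cells/mm3. They received placebo or oral once-daily doses after a moderate-fat meal: 10 or 200 mg for 10 days (part 1), or 40–140 mg for 7 days (part 2). Safety was monitored through adverse events, clinical laboratory tests, electrocardiograms and vital signs.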

[3] = system: HIV-1 with A364V mutation; test: Phenotypic resistance of participant virus with A364V; format: cell-based; conditions: virus of 1 participant (200 mg) with full conversion to A364V
[4] = system: triple-mutant polymorph (R361K/V362I/L363M); conditions: cited from earlier work
[5] = observed in other studies; cited from earlier work
[6] = 10 mg once daily, part 1 (10 days)
[7] = 40 mg once daily, part 2 (7 days)
[8] = 80 mg once daily, part 2 (7 days)
[9] = 140 mg once daily, part 2 (7 days)
[10] = 200 mg once daily, part 1 (10 days)
[11] = all doses combined, % of 34 participants

Structure (SMILES): C=C(C)[C@@H]1CC[C@]2(NCCN3CCS(=O)(=O)CC3)CC[C@]3(C)[C@H](CC[C@@H]4[C@@]5(C)CC=C(C6=CC[C@@](CF)(C(=O)O)CC6)C(C)(C)[C@@H]5CC[C@]43C)[C@@H]12 [GSK’254]
- Accumulation ratio AUC0-τ, geometric mean (% CVb) ([1]; 10 mg once daily): 1.54 (24.5)
- Accumulation ratio Cmax, geometric mean (% CVb) ([1]; 10 mg once daily): 0.93 (171.7)
- Accumulation ratio Cτ, geometric mean (% CVb) ([1]; 10 mg once daily): 1.48 (22.2)
- Accumulation ratio AUC0-τ, geometric mean (% CVb) ([1]; 40 mg once daily): 2.29 (11.2)
- Accumulation ratio Cmax, geometric mean (% CVb) ([1]; 40 mg once daily): 2.03 (24.4)
- Accumulation ratio Cτ, geometric mean (% CVb) ([1]; 40 mg once daily): 2.30 (6.4)
- Accumulation ratio AUC0-τ, geometric mean (% CVb) ([1]; 80 mg once daily): 1.93 (18.6)
- Accumulation ratio Cmax, geometric mean (% CVb) ([1]; 80 mg once daily): 1.73 (17.6)
- Accumulation ratio Cτ, geometric mean (% CVb) ([1]; 80 mg once daily): 1.94 (20.8)
- Accumulation ratio Cmax, geometric mean (% CVb) ([1]; 140 mg once daily): 2.02 (37.5)
- Accumulation ratio Cτ, geometric mean (% CVb) ([1]; 140 mg once daily): 1.90 (16.0)
- Accumulation ratio AUC0-τ, geometric mean (% CVb) ([1]; 200 mg once daily): 2.25 (72.1)
- Accumulation ratio Cmax, geometric mean (% CVb) ([1]; 200 mg once daily): 1.98 (69.4)
- Accumulation ratio Cτ, geometric mean (% CVb) ([1]; 200 mg once daily): 1.98 (61.2)
- Dose proportionality of plasma PK ([1]; 10-200 mg): generally dose proportional to 140 mg but non-proportional between 140 and 200 mg
- Tmax ([1]; plasma, oral, Median tmax across all doses, steady state, 10-200 mg): 4.02 to 5.48 h
- AUC(0-t) ([1]; plasma, po, 10 mg): 700 ng·h/mL
- AUC(0-t) ([1]; plasma, po, 40 mg): 3250 ng·h/mL
- AUC(0-t) ([1]; plasma, po, 80 mg): 6120 ng·h/mL
- AUC(0-t) ([1]; plasma, po, 140 mg): 14000 ng·h/mL
- Tmax ([1]; plasma, po, 140 mg, tmax, median (range), repeat dose 140 mg once daily, day 7 (part 2), plasma, n = 6): 4.08 h
- AUC(0-t) ([1]; plasma, po, 200 mg): 12400 ng·h/mL
- Tmax ([1]; plasma, po, 200 mg, tmax, median (range), repeat dose 200 mg once daily, Day 8, 9, or 10 (part 1), plasma, n = 6): 5.48 h
- Dose proportionality power model estimated slope (90% CI) for Cτ ([1]; repeat administration, steady state): 1.14 (90% CI: 1.02–1.26)
- CL/F (apparent oral clearance), geometric mean (% CVb) ([1]; repeat dose 40 mg once daily, day 7 (part 2), n = 6): 5360 (26.8) mL/h
- CL/F (apparent oral clearance), geometric mean (% CVb) ([1]; repeat dose 80 mg once daily, day 7 (part 2), n = 6): 6765 (26.7) mL/h
- CL/F (apparent oral clearance), geometric mean (% CVb) ([1]; repeat dose 140 mg once daily, day 7 (part 2), n = 6): 4779 (27.9) mL/h
- CL/F (apparent oral clearance), geometric mean (% CVb) ([1]; repeat dose 200 mg once daily, Day 8, 9, or 10 (part 1), n = 6): 7159 (18.4) mL/h
- AUC0-τ, geometric mean (% CVb) ([1]; repeat dose 200 mg once daily, Day 8, 9, or 10 (part 1), plasma, n = 6): 27.90 (18.4) µg∗h/mL
- Mean trough concentration relative to target trough concentration ([1]; ≥40-mg groups (all dose groups except 10 mg)): > 110 ng/mL
- Drug-related AEs: Abdominal pain [2, 6]: 0 n (%)
- Drug-related AEs: Any event [2, 6]: 2 (33) n (%)
- Drug-related AEs: Chromaturia [2, 6]: 1 (17) n (%)
- Drug-related AEs: Diarrhea [2, 6]: 1 (17) n (%)
- Drug-related AEs: Epistaxis [2, 6]: 0 n (%)
- Drug-related AEs: Fatigue [2, 6]: 0 n (%)
- Drug-related AEs: Headache [2, 6]: 0 n (%)
- Drug-related AEs: Maculopapular rash [2, 6]: 0 n (%)
- Drug-related AEs: Nausea [2, 6]: 1 (17) n (%)
- Drug-related AEs: Pruritus [2, 6]: 0 n (%)
- Drug-related AEs: Vomiting [2, 6]: 1 (17) n (%)
- Total AEs: Abdominal pain [2, 6]: 0 n (%)
- Total AEs: Any event [2, 6]: 3 (50) n (%)
- Total AEs: Diarrhea [2, 6]: 1 (17) n (%)
- Total AEs: Headache [2, 6]: 0 n (%)
- Total AEs: Lymphadenopathy [2, 6]: 1 (17) n (%)
- Total AEs: Nasopharyngitis [2, 6]: 0 n (%)
- Total AEs: Oropharyngeal pain [2, 6]: 0 n (%)
- Total AEs: Vomiting [2, 6]: 1 (17) n (%)
- Drug-related AEs: Abdominal pain [2, 7]: 0 n (%)
- Drug-related AEs: Any event [2, 7]: 2 (33) n (%)
- Drug-related AEs: Chromaturia [2, 7]: 0 n (%)
- Drug-related AEs: Diarrhea [2, 7]: 1 (17) n (%)
- Drug-related AEs: Epistaxis [2, 7]: 1 (17) n (%)
- Drug-related AEs: Fatigue [2, 7]: 1 (17) n (%)
- Drug-related AEs: Headache [2, 7]: 0 n (%)
- Drug-related AEs: Maculopapular rash [2, 7]: 0 n (%)
- Drug-related AEs: Nausea [2, 7]: 0 n (%)
- Drug-related AEs: Pruritus [2, 7]: 0 n (%)
- Drug-related AEs: Vomiting [2, 7]: 0 n (%)
- Total AEs: Abdominal pain [2, 7]: 0 n (%)
- Total AEs: Any event [2, 7]: 5 (83) n (%)
- Total AEs: Diarrhea [2, 7]: 1 (17) n (%)
- Total AEs: Headache [2, 7]: 1 (17) n (%)
- Total AEs: Lymphadenopathy [2, 7]: 0 n (%)
- Total AEs: Nasopharyngitis [2, 7]: 0 n (%)
- Total AEs: Oropharyngeal pain [2, 7]: 0 n (%)
- Total AEs: Vomiting [2, 7]: 0 n (%)
- Drug-related AEs: Abdominal pain [2, 8]: 2 (33) n (%)
- Drug-related AEs: Any event [2, 8]: 2 (33) n (%)
- Drug-related AEs: Chromaturia [2, 8]: 0 n (%)
- Drug-related AEs: Diarrhea [2, 8]: 0 n (%)
- Drug-related AEs: Epistaxis [2, 8]: 0 n (%)
- Drug-related AEs: Fatigue [2, 8]: 0 n (%)
- Drug-related AEs: Headache [2, 8]: 0 n (%)
- Drug-related AEs: Maculopapular rash [2, 8]: 0 n (%)
- Drug-related AEs: Nausea [2, 8]: 0 n (%)
- Drug-related AEs: Pruritus [2, 8]: 0 n (%)
- Drug-related AEs: Vomiting [2, 8]: 0 n (%)
- Total AEs: Abdominal pain [2, 8]: 2 (33) n (%)
- Total AEs: Any event [2, 8]: 4 (67) n (%)
- Total AEs: Diarrhea [2, 8]: 0 n (%)
- Total AEs: Headache [2, 8]: 0 n (%)
- Total AEs: Lymphadenopathy [2, 8]: 0 n (%)
- Total AEs: Nasopharyngitis [2, 8]: 0 n (%)
- Total AEs: Oropharyngeal pain [2, 8]: 0 n (%)
- Total AEs: Vomiting [2, 8]: 0 n (%)
- Drug-related AEs: Abdominal pain [2, 9]: 0 n (%)
- Drug-related AEs: Any event [2, 9]: 1 (17) n (%)
- Drug-related AEs: Chromaturia [2, 9]: 0 n (%)
- Drug-related AEs: Diarrhea [2, 9]: 0 n (%)
- Drug-related AEs: Epistaxis [2, 9]: 0 n (%)
- Drug-related AEs: Fatigue [2, 9]: 0 n (%)
- Drug-related AEs: Headache [2, 9]: 0 n (%)
- Drug-related AEs: Maculopapular rash [2, 9]: 1 (17) n (%)
- Drug-related AEs: Nausea [2, 9]: 0 n (%)
- Drug-related AEs: Pruritus [2, 9]: 1 (17) n (%)
- Drug-related AEs: Vomiting [2, 9]: 0 n (%)
- Total AEs: Abdominal pain [2, 9]: 0 n (%)
- Total AEs: Any event [2, 9]: 5 (83) n (%)
- Total AEs: Diarrhea [2, 9]: 0 n (%)
- Total AEs: Headache [2, 9]: 1 (17) n (%)
- Total AEs: Lymphadenopathy [2, 9]: 0 n (%)
- Total AEs: Nasopharyngitis [2, 9]: 0 n (%)
- Total AEs: Oropharyngeal pain [2, 9]: 1 (17) n (%)
- Total AEs: Vomiting [2, 9]: 0 n (%)
- Serious AEs: Anal abscess [2, 9]: 1 (17) n (%)
- Serious AEs: Congestive cardiomyopathy [2, 9]: 0 n (%)
- Drug-related AEs: Abdominal pain [2, 10]: 0 n (%)
- Drug-related AEs: Any event [2, 10]: 2 (33) n (%)
- Drug-related AEs: Chromaturia [2, 10]: 0 n (%)
- Drug-related AEs: Diarrhea [2, 10]: 1 (17) n (%)
- Drug-related AEs: Epistaxis [2, 10]: 0 n (%)
- Drug-related AEs: Fatigue [2, 10]: 0 n (%)
- Drug-related AEs: Headache [2, 10]: 1 (17) n (%)
- Drug-related AEs: Maculopapular rash [2, 10]: 0 n (%)
- Drug-related AEs: Nausea [2, 10]: 0 n (%)
- Drug-related AEs: Pruritus [2, 10]: 0 n (%)
- Drug-related AEs: Vomiting [2, 10]: 1 (17) n (%)
- Total AEs: Abdominal pain [2, 10]: 0 n (%)
- Total AEs: Any event [2, 10]: 5 (83) n (%)
- Total AEs: Diarrhea [2, 10]: 1 (17) n (%)
- Total AEs: Headache [2, 10]: 2 (33) n (%)
- Total AEs: Lymphadenopathy [2, 10]: 1 (17) n (%)
- Total AEs: Nasopharyngitis [2, 10]: 2 (33) n (%)
- Total AEs: Oropharyngeal pain [2, 10]: 2 (33) n (%)
- Total AEs: Vomiting [2, 10]: 1 (17) n (%)
- Serious AEs: Anal abscess [2, 10]: 0 n (%)
- Serious AEs: Congestive cardiomyopathy [2, 10]: 0 n (%)
- Trends in laboratory values, electrocardiograms, or vital signs ([2]; across treatment groups in parts 1 or 2): No clinically significant trends
- AEs leading to treatment discontinuation ([2]; all doses): No AEs led to treatment discontinuation
- Deaths ([2]; all doses): no deaths were reported
- Number of drug-related AEs overall ([2]; all doses combined): Fourteen
- Participants reporting abdominal pain overall ([2]; all doses combined): 2 n
- Participants reporting diarrhea overall ([2]; all doses combined): 3 n
- Participants reporting headache overall ([2]; all doses combined): 4 n
- Participants reporting oropharyngeal pain overall ([2]; all doses combined): 3 n
- Participants reporting vomiting overall ([2]; all doses combined): 2 n
- Participants reporting drug-related AEs overall [2, 11]: 9 (26%) n (%)
- Participants with gastrointestinal AEs overall [2, 11]: 7 (21%) n (%)
- Participants reporting AEs overall ([2]; all doses, % of 34 participants incl. placebo (n = 4), all had received GSK’254): 22 (65%) n (%)
- Intensity of AEs and SAEs ([2]; all doses, except 1 participant with 2 grade 3 non-drug-related AEs): mild-to-moderate
- Fold change in half maximal inhibitory concentration (phenotypic resistance) [3]: 132 fold
- EC90 ([4]; read-out: 3× protein-binding adjusted 90% effective concentration (3× PBA EC90)): 150 nM
- EC50 ([4]; read-out: Half maximal effective concentration (EC50)): 3 nM
- 3× protein-binding adjusted 90% effective concentration (3× PBA EC90) ([4]; target trough concentration): 0.11 µg/mL
- Terminal phase half-life [5]: ~ 24 hours
